Reference: ChEMBL document CHEMBL4311979, “Structural isomers of cinnamic hydroxamic acids block HCV replication via different mechanisms” (Eur J Med Chem, 2019)

Tests used:
[1] = biological target: T1, Histone deacetylase 1/2/3 (Homo sapiens) (UniProt Q13547+O15379+Q92769); test: Inhibition of HDAC1/2/3 in human HuH7-luc/neo cells assessed as ratio of H3K9/14ac content to the content of unmodified histone H3 at 1 uM incubated for 24 hrs by Western blot analysis relative to control; format: cell-based
Procedure, shortened: (§1)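 Huh7-luc/neo cells were dosed after 24 h at 40-50% monolayer and exposed to compound for 24 h at 37 °C in 5% CO2. For α-tubulin and SMC3, cells were PBS-washed and lysed. Histone H3 was acid-extracted: TEB buffer with 0.5% Triton X-100, then 0.2 M HCl overnight at 4 °C, then neutralized. Western blots were blocked in 5% milk/PBST with overnight primary antibody at 4 °C. Values are acetylated/total normalized ratios versus control.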

[2] = biological target: T1, Histone deacetylase 1/2/3 (Homo sapiens); test: Inhibition of HDAC1/2/3 in human HuH7-luc/neo cells assessed as ratio of H3K9/14ac content to the content of unmodified histone H3 at 3 uM incubated for 24 hrs by Western blot analysis relative to control; format: cell-based; procedure, shortened: as §1
Hepatitis C virus = test: Antiviral activity against HCV infected in human HuH7-luc/neo cells assessed as inhibition of viral replicon propagation incubated for 3 days by luciferase reporter gene assay; format: functional, organism-based, Hepacivirus hominis; details: 72 h
Procedure, shortened: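 Huh7-luc/neo cells carrying a full-length HCV replicon with a luciferase gene. Cells were reseeded without G418 and dosed at 30-40% monolayer (48 h) over a range of concentrations. Incubation was 72 h at 37 °C in 5% CO2. Cells were then PBS-washed and lysed, and luciferase chemiluminescence was read. EC50 is the mean and standard deviation of at least four independent experiments.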

[3] = Cytotoxicity against human HuH7 cells assessed as reduction in cell viability incubated for 3 days by MTT assay; format: cell-based, Huh-7
Procedure, shortened: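 Huh7 cells were reseeded and dosed over a range of concentrations after 24 h (30-40% monolayer). Incubation was three days at 37 °C in 5% CO2, and viability was read by MTT. CC50 is the mean and standard deviation of at least six independent experiments.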

[4] = Therapeutic index, ratio of CC50 for human HuH7 cells to EC50 for HCV infected in human HuH7-luc/neo cells; format: toxicity, cell-based; details: HuH7 cells (CC50) and HCV-infected HuH7-luc/neo cells (EC50)
[5] = biological target: T2, Protein deacetylase HDAC6 (Homo sapiens) (UniProt Q9UBN7); test: Inhibition of HDAC6 in human HuH7-luc/neo cells assessed as ratio of alphaTubK40ac content to the content of unmodified alpha-tubulin at 1 uM incubated for 24 hrs by Western blot analysis relative to control; format: cell-based; procedure, shortened: as §1
T2 sequence (whole entry): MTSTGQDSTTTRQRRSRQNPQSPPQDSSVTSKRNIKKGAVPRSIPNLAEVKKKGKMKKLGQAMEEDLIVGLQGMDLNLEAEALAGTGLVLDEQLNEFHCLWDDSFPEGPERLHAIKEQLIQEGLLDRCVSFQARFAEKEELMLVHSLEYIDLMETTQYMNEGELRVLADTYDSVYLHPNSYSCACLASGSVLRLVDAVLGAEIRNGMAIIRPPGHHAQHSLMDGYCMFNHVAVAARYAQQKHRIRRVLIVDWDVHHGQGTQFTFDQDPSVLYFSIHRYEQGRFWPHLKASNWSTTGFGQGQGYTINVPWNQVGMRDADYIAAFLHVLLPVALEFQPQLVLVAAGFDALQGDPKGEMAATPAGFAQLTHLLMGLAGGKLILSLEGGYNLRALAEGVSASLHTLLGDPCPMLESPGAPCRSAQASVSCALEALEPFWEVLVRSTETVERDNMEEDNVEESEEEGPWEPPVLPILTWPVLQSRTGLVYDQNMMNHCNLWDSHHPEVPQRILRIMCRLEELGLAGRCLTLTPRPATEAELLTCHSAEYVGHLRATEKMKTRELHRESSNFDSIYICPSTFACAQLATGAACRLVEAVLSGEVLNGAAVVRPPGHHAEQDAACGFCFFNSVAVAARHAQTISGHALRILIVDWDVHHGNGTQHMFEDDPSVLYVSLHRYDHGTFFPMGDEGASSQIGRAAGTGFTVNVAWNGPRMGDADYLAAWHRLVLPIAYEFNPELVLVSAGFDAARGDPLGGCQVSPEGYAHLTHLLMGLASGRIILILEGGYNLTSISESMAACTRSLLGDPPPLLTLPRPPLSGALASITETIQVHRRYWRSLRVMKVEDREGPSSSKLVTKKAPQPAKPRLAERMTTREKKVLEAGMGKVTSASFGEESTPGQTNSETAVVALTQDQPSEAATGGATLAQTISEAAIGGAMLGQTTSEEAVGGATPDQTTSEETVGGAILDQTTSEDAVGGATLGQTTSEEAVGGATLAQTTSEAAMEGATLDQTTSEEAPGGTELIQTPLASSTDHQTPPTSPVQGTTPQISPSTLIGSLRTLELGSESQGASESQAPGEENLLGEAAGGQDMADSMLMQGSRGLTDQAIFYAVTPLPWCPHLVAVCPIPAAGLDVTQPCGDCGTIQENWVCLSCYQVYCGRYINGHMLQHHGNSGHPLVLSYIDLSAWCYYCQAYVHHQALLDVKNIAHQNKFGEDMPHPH

[6] = biological target: T2, Protein deacetylase HDAC6 (Homo sapiens); test: Inhibition of HDAC6 in human HuH7-luc/neo cells assessed as ratio of alphaTubK40ac content to the content of unmodified alpha-tubulin at 3 uM incubated for 24 hrs by Western blot analysis relative to control; format: cell-based; procedure, shortened: as §1
[7] = biological target: T3, Histone deacetylase 8 (Homo sapiens) (UniProt Q9BY41); test: Inhibition of HDAC8 in human HuH7-luc/neo cells assessed as ratio of SMC3K105/106ac content to the content of unmodified SMC3 at 3 uM incubated for 24 hrs by Western blot analysis relative to control; format: cell-based; procedure, shortened: as §1
T3 sequence (whole entry): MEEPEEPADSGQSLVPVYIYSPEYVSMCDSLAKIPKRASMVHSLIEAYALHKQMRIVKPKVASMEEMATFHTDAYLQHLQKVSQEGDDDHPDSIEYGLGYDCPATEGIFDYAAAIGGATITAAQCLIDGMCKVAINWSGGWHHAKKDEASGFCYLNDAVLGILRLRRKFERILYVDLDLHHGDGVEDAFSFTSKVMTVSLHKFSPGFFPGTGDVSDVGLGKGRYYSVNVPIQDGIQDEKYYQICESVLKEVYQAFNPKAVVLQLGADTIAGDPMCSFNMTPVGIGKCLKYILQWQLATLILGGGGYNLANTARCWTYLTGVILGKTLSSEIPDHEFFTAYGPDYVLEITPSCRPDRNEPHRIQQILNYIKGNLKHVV

[8] = biological target: T3, Histone deacetylase 8 (Homo sapiens); test: Inhibition of HDAC8 in human HuH7-luc/neo cells assessed as ratio of SMC3K105/106ac content to the content of unmodified SMC3 at 10 uM incubated for 24 hrs by Western blot analysis relative to control; format: cell-based; procedure, shortened: as §1
[9] = biological target: T3, Histone deacetylase 8 (Homo sapiens); test: Inhibition of HDAC8 in human HuH7-luc/neo cells assessed as ratio of SMC3K105/106ac content to the content of unmodified SMC3 at 0.1 uM incubated for 24 hrs by Western blot analysis relative to control; format: cell-based; procedure, shortened: as §1
[10] = biological target: T3, Histone deacetylase 8 (Homo sapiens); test: Inhibition of HDAC8 in human HuH7-luc/neo cells assessed as ratio of SMC3K105/106ac content to the content of unmodified SMC3 at 0.3 uM incubated for 24 hrs by Western blot analysis relative to control; format: cell-based; procedure, shortened: as §1
[11] = biological target: T3, Histone deacetylase 8 (Homo sapiens); test: Inhibition of HDAC8 in human HuH7-luc/neo cells assessed as ratio of SMC3K105/106ac content to the content of unmodified SMC3 at 1 uM incubated for 24 hrs by Western blot analysis relative to control; format: cell-based; procedure, shortened: as §1
[12] = biological target: T1, Histone deacetylase 1/2/3 (Homo sapiens); test: Inhibition of HDAC1/2/3 in human HuH7-luc/neo cells assessed as ratio of H3K9/14ac content to the content of unmodified histone H3 at 0.3 uM incubated for 24 hrs by Western blot analysis relative to control; format: cell-based; procedure, shortened: as §1
[13] = biological target: T2, Protein deacetylase HDAC6 (Homo sapiens); test: Inhibition of HDAC6 in human HuH7-luc/neo cells assessed as ratio of alphaTubK40ac content to the content of unmodified alpha-tubulin at 0.3 uM incubated for 24 hrs by Western blot analysis relative to control; format: cell-based; procedure, shortened: as §1

SMILES	fold change (FC) [1]	fold change (FC) [2]	EC50 (Hepatitis C virus)	CC50 at 72 h [3]	selectivity ratio [4]	fold change (FC) [5]	fold change (FC) [6]	fold change (FC) [7]	fold change (FC) [8]	fold change (FC) [9]	fold change (FC) [10]	fold change (FC) [11]	fold change (FC) [12]	fold change (FC) [13]
O=C(/C=C/c1cccc(OCCc2ccccc2)c1)NO	8.55	11.2	0.3 µM	12 µM	41	3.53	4.34	0.7	0.58	–	–	–	–	–
COc1cccc(/C=C/C(=O)NO)c1	1.45	1.69	0.57 µM	17 µM	30	2.13	3.3	–	–	–	–	–	–	–
O=C(/C=C/c1cccc(OCc2ccccc2)c1)NO	8.42	14.1	0.18 µM	6.6 µM	37	7.34	10.6	0.82	0.83	–	–	–	–	–
COc1ccccc1/C=C/C(=O)NO	1.16	1.56	1.1 µM	30 µM	27	0.75	1.45	–	–	–	–	–	–	–
O=C(/C=C/c1ccccc1OCc1ccccc1)NO	0.95	1.48	0.25 µM	31 µM	120	2.46	1.99	2.16	3.14	1.51	1.19	1.61	–	–
O=C(/C=C/c1ccccc1OCCOc1ccccc1)NO	1.47	1.94	0.37 µM	45 µM	120	0.5	0.69	3.18	2.87	1.58	2.07	2.14	–	–
O=C(/C=C/c1ccc(Oc2ccccc2)cc1)NO	1.69	2.58	0.054 µM	20 µM	370	2.22	2.58	0.83	0.73	–	–	–	1.53	2.09
O=C(/C=C/c1ccc(OCCc2ccccc2)cc1)NO	9	9.6	0.13 µM	16 µM	120	0.5	2.55	0.52	0.41	–	–	–	4.3	0.52
COc1ccc(/C=C/C(=O)NO)cc1	1.35	1.85	0.56 µM	15 µM	27	3.57	5.1	–	–	–	–	–	–	0.55
O=C(/C=C/c1cccc(OCCOc2ccccc2)c1)NO	7.5	20.2	0.11 µM	6 µM	55	3.33	7.72	0.89	1.44	–	–	–	–	–
O=C(/C=C/c1cccc(Oc2ccccc2)c1)NO	1.75	1.9	0.4 µM	20 µM	50	2.58	3.79	0.54	1.02	–	–	–	1.27	1.54
O=C(/C=C/c1ccc(OCCOc2ccccc2)cc1)NO	11.2	15.4	0.063 µM	5.7 µM	91	3.73	6.35	0.84	1.13	–	–	–	4.04	0.86
O=C(/C=C/c1ccc(OCc2ccccc2)cc1)NO	4.23	4.83	0.042 µM	9.9 µM	240	4.92	8.86	0.93	0.67	–	–	–	–	1.63
O=C(/C=C/c1ccccc1Oc1ccccc1)NO	0.9	1.46	0.4 µM	66 µM	165	0.74	1.01	2.66	3.14	1.7	2.03	2.15	0.62	–
O=C(/C=C/c1ccccc1OCCc1ccccc1)NO	2.39	4.34	0.32 µM	83 µM	260	0.64	0.8	3.17	3.78	1.84	2.03	1.98	–	–
